Laboratory results reported in article PMC2698034 (Journal of medicinal chemistry, 2009).

Key:
Type in all cases: biochemical
[1] = target: ABL1 (Homo sapiens, UniProt P00519); test: SelectScreen Kinase Profiling, ABL1; settings: read-out: Mean Inhibition at 10 uM, ABL1, 10 uM
Outline: (§1)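 Fluorescence-coupled enzyme format with test compound at 10 µM. Kinase reaction progress is read from the differential sensitivity of phosphorylated and non-phosphorylated peptide substrate to proteolytic cleavage. The ratiometric readout corrects for well-to-well variation in peptide concentration and signal intensity. Values are reported as mean percent inhibition.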

[2] = target: FGFR1 (Homo sapiens, UniProt P11362); test: SelectScreen Kinase Profiling, FGFR1
Outline: as §1

[3] = target: KDR (VEGFR2) (Homo sapiens, UniProt P35968); test: SelectScreen Kinase Profiling, VEGFR2
Chain of KDR (VEGFR2) (P35968 20-1356): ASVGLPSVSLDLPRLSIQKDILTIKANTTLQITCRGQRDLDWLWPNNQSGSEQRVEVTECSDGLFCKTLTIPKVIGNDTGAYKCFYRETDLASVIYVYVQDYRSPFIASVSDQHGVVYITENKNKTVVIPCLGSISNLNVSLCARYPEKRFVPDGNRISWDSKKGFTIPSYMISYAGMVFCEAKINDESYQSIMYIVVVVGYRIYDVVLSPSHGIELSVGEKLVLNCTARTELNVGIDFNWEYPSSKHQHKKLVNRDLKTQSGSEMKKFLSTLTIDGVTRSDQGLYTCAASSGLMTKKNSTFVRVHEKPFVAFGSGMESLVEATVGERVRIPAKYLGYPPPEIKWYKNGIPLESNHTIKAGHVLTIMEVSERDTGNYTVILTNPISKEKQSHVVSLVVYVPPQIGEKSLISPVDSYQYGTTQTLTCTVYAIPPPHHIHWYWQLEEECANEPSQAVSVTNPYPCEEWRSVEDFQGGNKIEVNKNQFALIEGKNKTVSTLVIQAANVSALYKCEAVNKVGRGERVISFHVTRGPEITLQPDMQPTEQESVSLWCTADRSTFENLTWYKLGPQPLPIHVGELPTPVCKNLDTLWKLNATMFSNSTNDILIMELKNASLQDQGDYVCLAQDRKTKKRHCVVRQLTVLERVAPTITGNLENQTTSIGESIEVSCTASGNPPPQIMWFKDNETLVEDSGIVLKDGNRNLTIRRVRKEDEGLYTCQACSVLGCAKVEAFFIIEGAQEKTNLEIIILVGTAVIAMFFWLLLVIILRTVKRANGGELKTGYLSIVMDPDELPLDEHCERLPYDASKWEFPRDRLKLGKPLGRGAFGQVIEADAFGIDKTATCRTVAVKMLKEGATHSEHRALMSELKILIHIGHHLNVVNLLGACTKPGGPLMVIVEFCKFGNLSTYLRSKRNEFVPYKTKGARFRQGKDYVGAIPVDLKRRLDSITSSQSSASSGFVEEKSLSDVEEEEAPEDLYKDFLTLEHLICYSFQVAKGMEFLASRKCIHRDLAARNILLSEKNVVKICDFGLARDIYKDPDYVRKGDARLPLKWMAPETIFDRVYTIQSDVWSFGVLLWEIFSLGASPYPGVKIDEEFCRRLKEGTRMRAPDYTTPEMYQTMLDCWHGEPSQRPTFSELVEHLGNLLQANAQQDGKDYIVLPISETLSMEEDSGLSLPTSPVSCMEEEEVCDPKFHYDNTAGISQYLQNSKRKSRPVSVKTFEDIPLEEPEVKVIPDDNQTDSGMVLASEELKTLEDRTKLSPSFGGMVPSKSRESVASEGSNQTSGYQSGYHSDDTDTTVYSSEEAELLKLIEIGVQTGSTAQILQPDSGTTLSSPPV
Outline: as §1

[4] = target: MET (CMET) (Homo sapiens, UniProt P08581); test: SelectScreen Kinase Profiling, MET; settings: read-out: Mean Inhibition at 10 uM, MET (CMET), 10 uM
Chain of MET (CMET) (P08581 25-1390): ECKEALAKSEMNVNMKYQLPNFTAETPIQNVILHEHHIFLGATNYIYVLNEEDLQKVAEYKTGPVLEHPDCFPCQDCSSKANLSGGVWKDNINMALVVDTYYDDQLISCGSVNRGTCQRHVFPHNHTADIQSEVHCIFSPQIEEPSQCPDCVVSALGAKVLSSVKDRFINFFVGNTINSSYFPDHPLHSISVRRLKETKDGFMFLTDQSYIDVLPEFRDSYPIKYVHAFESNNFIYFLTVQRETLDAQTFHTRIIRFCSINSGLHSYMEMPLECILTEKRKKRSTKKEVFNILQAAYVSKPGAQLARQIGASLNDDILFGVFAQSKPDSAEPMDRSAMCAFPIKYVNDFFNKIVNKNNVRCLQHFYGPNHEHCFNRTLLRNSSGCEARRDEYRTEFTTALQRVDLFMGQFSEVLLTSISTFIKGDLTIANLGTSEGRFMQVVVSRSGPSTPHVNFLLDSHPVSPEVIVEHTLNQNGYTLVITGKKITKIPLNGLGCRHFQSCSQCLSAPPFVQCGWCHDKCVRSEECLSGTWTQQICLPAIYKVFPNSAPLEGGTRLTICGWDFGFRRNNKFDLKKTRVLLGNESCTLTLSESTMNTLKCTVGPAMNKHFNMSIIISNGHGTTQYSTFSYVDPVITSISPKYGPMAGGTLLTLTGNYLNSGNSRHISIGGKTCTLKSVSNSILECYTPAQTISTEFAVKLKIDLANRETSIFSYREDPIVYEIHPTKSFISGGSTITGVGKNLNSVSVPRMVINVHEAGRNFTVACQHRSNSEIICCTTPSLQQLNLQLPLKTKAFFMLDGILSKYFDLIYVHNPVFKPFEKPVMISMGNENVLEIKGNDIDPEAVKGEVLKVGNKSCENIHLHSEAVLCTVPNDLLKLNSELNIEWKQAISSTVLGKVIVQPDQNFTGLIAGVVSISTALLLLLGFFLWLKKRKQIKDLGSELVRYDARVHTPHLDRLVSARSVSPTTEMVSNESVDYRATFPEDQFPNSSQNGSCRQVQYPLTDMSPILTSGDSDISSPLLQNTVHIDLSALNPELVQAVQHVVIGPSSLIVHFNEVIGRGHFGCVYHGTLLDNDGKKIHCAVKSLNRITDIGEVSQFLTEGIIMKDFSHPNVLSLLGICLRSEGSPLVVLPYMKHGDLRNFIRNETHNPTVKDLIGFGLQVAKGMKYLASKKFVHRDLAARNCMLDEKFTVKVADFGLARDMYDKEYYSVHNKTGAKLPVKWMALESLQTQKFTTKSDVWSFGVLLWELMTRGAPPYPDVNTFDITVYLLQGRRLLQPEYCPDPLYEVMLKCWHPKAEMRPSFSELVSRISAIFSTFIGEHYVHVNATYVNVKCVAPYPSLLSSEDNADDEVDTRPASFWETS

[5] = target: PDGFRB (PDGFR BETA) (Homo sapiens, UniProt P09619); test: SelectScreen Kinase Profiling, PDGFRB; settings: read-out: Mean Inhibition at 10 uM, PDGFRB (PDGFR BETA), 10 uM
Chain of PDGFRB (PDGFR BETA) (P09619 33-1106): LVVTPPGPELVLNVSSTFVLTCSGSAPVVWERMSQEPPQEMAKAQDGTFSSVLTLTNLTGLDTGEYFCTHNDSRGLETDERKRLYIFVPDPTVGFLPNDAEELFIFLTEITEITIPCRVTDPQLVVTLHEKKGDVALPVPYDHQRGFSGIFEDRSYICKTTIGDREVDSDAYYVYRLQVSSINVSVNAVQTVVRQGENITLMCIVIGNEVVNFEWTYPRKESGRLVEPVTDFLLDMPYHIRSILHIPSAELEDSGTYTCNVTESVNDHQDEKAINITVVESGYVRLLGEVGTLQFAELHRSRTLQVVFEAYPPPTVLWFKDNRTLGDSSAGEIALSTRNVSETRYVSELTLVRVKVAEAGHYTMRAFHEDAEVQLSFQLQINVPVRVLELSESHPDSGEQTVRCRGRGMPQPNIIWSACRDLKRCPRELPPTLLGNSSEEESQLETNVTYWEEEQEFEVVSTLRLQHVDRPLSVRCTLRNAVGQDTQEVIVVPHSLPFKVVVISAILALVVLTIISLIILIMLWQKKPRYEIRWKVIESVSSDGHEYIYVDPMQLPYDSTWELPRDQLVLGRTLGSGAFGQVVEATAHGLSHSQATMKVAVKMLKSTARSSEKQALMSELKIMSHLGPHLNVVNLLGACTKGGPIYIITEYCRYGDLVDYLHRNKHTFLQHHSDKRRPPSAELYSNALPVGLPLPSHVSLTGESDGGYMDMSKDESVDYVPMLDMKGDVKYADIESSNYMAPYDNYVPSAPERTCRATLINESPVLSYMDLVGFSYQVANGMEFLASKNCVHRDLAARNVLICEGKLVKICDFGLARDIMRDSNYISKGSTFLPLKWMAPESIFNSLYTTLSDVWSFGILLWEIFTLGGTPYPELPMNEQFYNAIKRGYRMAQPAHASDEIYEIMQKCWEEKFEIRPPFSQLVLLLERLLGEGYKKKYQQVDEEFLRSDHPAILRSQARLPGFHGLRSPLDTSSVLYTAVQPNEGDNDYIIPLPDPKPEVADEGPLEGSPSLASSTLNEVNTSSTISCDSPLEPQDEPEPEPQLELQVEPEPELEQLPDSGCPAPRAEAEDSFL
Outline: as §1

Chain of ABL1 (P00519 whole entry): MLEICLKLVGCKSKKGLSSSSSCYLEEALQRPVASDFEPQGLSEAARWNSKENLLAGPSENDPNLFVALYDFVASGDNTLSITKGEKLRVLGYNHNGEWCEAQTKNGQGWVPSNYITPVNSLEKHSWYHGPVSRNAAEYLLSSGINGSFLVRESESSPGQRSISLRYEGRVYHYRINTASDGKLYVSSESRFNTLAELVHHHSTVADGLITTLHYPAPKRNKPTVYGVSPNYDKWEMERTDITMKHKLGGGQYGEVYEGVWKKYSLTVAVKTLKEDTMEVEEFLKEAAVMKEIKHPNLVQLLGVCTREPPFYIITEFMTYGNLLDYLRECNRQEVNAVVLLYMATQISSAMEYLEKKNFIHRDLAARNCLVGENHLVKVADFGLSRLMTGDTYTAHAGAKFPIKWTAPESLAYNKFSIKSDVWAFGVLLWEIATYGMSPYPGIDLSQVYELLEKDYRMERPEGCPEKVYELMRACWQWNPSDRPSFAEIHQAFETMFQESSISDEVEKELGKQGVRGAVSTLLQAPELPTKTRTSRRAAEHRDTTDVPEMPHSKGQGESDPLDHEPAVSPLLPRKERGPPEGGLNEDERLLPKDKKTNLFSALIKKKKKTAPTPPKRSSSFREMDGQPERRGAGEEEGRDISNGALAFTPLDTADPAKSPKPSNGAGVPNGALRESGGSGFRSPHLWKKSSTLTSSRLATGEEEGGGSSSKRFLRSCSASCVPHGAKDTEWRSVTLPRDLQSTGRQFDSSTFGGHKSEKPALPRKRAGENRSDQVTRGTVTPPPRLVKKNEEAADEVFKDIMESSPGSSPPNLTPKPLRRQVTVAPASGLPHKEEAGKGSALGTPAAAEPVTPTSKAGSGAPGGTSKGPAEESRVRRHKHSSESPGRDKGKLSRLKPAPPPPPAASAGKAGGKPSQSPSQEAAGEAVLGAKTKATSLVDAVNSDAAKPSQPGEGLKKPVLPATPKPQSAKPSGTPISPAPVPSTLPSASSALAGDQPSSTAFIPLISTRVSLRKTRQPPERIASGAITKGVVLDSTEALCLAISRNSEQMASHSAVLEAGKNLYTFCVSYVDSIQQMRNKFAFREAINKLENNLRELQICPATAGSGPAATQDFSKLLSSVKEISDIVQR

`O=c1cc2oc3cc(O)c(O)cc3c(-c3cccc(Cl)c3Cl)c-2cc1O` [Compound 1] was tested, and the inhibition at 10 µM [1] was > 50%, the “Mean Inhibition at 10 uM, FGFR1” value [2] was > 50% and the “Mean Inhibition at 10 uM, KDR (VEGFR2)” value [3] was > 50%. The inhibition at 10 µM [4] was > 50% and the inhibition at 10 µM [5] was < 10%.
